species on record: Cavia porcellus; experiment: Compound was evaluated in vitro by SDT (Schultz-Dale Test) against isolated guinea pig lung strips repeatedly challenged with antigen in the presence of an antihistamine (H1) at a concentration 30 uM; i = No significant activity at 1.0 uM; assay type: functional

Row | IC50 | SMILES
1 | No significant activity | CCCCCCCCCOc1c(C(=O)Nc2nn[nH]n2)oc2c3ccccc3n(-c3ccccc3)c12

species on record: Cavia porcellus; experiment: Compound was evaluated in vitro by SDT (Schultz-Dale Test) against isolated guinea pig lung strips repeatedly challenged with antigen in the presence of an antihistamine (H1) at a concentration 10 uM; assay type: functional

Row | SMILES | inhibition at 10 µM [%]
2 | COC(=O)c1oc2c3cc(OC)ccc3n(-c3ccccc3)c2c1OC | 23
3 | CCOc1c(C(=O)OC)oc2c3cc(OC)ccc3n(-c3ccccc3)c12 | 24
4 | O=C(O)c1cc2c(o1)c1ccccc1n2-c1ccccc1 | 33

species on record: Cavia porcellus; experiment: Compound was evaluated in vitro by SDT (Schultz-Dale Test) against isolated guinea pig lung strips repeatedly challenged with antigen in the presence of an antihistamine (H1); b = No activity at a concentration 30 uM; assay type: functional

Row | SMILES | inhibition
5 | COC(=O)c1oc2c3ccccc3n(-c3ccccc3)c2c1OC | No activity

species on record: Cavia porcellus; experiment: Compound was evaluated in vitro by SDT (Schultz-Dale Test) against isolated guinea pig lung strips repeatedly challenged with antigen in the presence of an antihistamine (H1); c = No activity at a concentration 30 uM; assay type: functional

Row | IC50 | SMILES
6 | No activity | COc1c(-c2nn[nH]n2)oc2c3ccccc3n(C)c12
7 | No activity | COc1c(C(=O)O)oc2c3ccccc3n(C)c12

species on record: Cavia porcellus; experiment: Compound was evaluated in vitro by SDT (Schultz-Dale Test) against isolated guinea pig lung strips repeatedly challenged with antigen in the presence of an antihistamine (H1) at a concentration […].; assay type: functional
Method in brief: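 Lung strips in Tyrode's pH 7.4, 37 °C, with mepyramine 1 µM, at 300 mg base-line tension. Drug in 0.2% NaHCO3 is added 15 min before the ovalbumin bolus. Percent inhibition is taken against the tissue's prior control contraction, usually on four or more tissues. IC50 by linear regression.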

Row | SMILES | IC50 [nM]
8 | CC(C)NCC(O)c1ccc(O)c(O)c1 (stereo unspecified) [ISOPROTERENOL] | 0.15

species on record: Cavia porcellus; experiment: In vitro Schultz-Dale Test against isolated guinea pig lung strips repeatedly challenged with antigen in the presence of an antihistamine (H1) at a concentration 30 uM.; assay type: functional

Row | SMILES | IC50 [nM]
9 | COc1c(C(=O)O)oc2c3ccccc3n(-c3ccccc3)c12 | 4600
10 | CC(C)Oc1c(C(=O)O)oc2c3ccccc3n(-c3ccccc3)c12 | 3700
11 | CCCc1c2c(c(O)c3c(=O)cc(C(=O)O)oc13)CCCC2 [PROXICROMIL] | 6300
12 | COc1c(C(=O)Nc2nn[nH]n2)oc2c3ccccc3n(C)c12 | 21600
13 | CCOc1c(C(=O)O)oc2c3ccccc3n(-c3ccccc3)c12 | 3200
14 | CCCc1c(OCC(O)COc2ccc3c(=O)cc(C(=O)O)oc3c2CCC)ccc(C(C)=O)c1O (stereo unspecified) [FPL-55712] | 2400

Continued, values first:

Row | IC50 [nM] | SMILES
15 | 500 | COc1c(C(=O)Nc2nn[nH]n2)oc2c3ccccc3n(-c3ccccc3)c12
16 | 200 | CCOc1c(C(=O)Nc2nn[nH]n2)oc2c3ccccc3n(-c3ccccc3)c12
17 | 2200 | CCOc1c(C(=O)Nc2nn[nH]n2)oc2c3cc(OC)ccc3n(-c3ccccc3)c12
18 | 2800 | COc1ccc2c(c1)c1oc(C(=O)O)c(OC)c1n2-c1ccccc1
19 | 3200 | CCOc1c(-c2nn[nH]n2)oc2c3ccccc3n(-c3ccccc3)c12
20 | 1700 | CCOc1c(-c2nn[nH]n2)oc2c3cc(OC)ccc3n(-c3ccccc3)c12
21 | 60 | CC(C)Oc1c(C(=O)Nc2nn[nH]n2)oc2c3ccccc3n(-c3ccccc3)c12
22 | 4300 | CCOc1c(C(=O)O)oc2c3cc(OC)ccc3n(-c3ccccc3)c12
23 | 2800 | COc1ccc2c(c1)c1oc(C(=O)Nc3nn[nH]n3)c(OC(C)C)c1n2-c1ccccc1
24 | 1500 | COc1ccc2c(c1)c1oc(-c3nn[nH]n3)c(OC)c1n2-c1ccccc1
25 | 900 | COc1ccc2c(c1)c1oc(C(=O)Nc3nn[nH]n3)c(OC)c1n2-c1ccccc1
26 | 2900 | COc1c(-c2nn[nH]n2)oc2c3ccccc3n(-c3ccccc3)c12

Reference: ChEMBL document CHEMBL1122537, “Acidic furo[3,2-b]indoles. A new series of potent antiallergy agents” (J Med Chem, 1984)
